The record followed here is the RNAGym collection of RNA variant scans (doi:10.1126/science.aae0568).

First the molecules themselves.
B1: tRNA (parent)
chain: GUUCCGUUGGCGUAAUGGUAACGCGUCUCCCUCCUAAGGAGAAGACUGCGGGUUCGAGUCCCGUACGGAACG

Variants at the floor of the assay were thinned out. Bounds are passed on as bounds.

Variants of B1 are the subject of the series. In words: yeast fitness relative to wild type (ratio to wild type); higher = fitter; tRNA-Arg(CCU), competitive growth, 37 C, YPD. Put shortly: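 A pool of Saccharomyces cerevisiae strains, each with a tRNA-Arg(CCU) gene variant at the native genomic locus, was competed in YPD at 37°C for 24 hours across six parallel replicates. The variants had been chemically synthesised at a 3% per-site mutation rate over 69 sites, and gene amplicons before and after competition were read by 100-nucleotide paired-end sequencing. Darwinian fitness relative to wild type rested on changes in genotype frequencies. Genotypes required ≥ 100 starting reads, and estimates < 0.5 were set to 0.5.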
Regarding GUUCCGUUGGCGUAAUGGUAACGCGUCUCCCUCCUAAGGGGAGGACUGCGGGUUUGAGUCCCGUACGGAACG, the yeast fitness is 0.565. With GUACCCUUGGCGUAAUGGUAACGCGUCUCCCUCCUAAGGAGAAGACUGCGGGUUGGAGUCCCGUACGGAACG, the yeast fitness was at most 0.5. The result for GUACCGUUGGCGUAACGGUAACGCGUCUCCCUGCUAAGGAGAAGACUGCGGGUUCGAGUCCUGUACGGAACG reads at most 0.5. Regarding GUUCCGUUGGCGGAAUGGUAACGCGUCUCCCUCCUAAGGAUAAGACUGCGGGUUCGAGUCCCGUAGGGAACG, the yeast fitness is at most 0.5.

Consider GUUCAGUUGCCGUAAUGGUAACGGGUCUCCCUCCUAAGGAGAAGACUGCGGGUUCGAGUCCCGUACGGAACG, for which the yeast fitness is at most 0.5. The result for GUUCCGUUGGCGUAAUGGUAACGCGUCUCCGUCCUAAGGAGAGGACUGUGGGUUCGAGUCACGUACGGAACG reads at most 0.5. The result for GUUCCGUUGGCGUAGUGGUAACGCGUCUCCCUCCUAAGGUGAAGACUGCGGGUUCGAGUCCCGUACGGAACG reads 0.767; that for GUUCCGUUGGCGUGAUGGUAACGCGUCUCCCUCCUAAGGAGAAGGCUGCGGGUUCGAGUCACGUACGGAACG, at most 0.5; that for GUUCCGUUGGCGUAAUGGGAACGCGUCUCCCUCCUAACGAGAAGACUGCGGGUUCGUGUCCCGUACGGAACG, 0.552.

On to GUUCCAUUGGCGUAAUGGUAACGCGUCUCCCUCCUUAGGAAAAGACUGCGGGUUCGAGUGCCGUACGGAACG, for which the yeast fitness is at most 0.5. Then GUUCCGUUAGCGUAAUGGUAACGCGUCUCCCUCCUAAGGAGAAGAAUGCGGGUUCGAGUCCCGUACGGAACG, with 0.91. The result for GUUCCGUUGGCGUCAUGGUAACGCGUCUCCCUCCUAAGGAGAAGAGUGCGGGUUCGAGUGCCGUACGGAACG reads at most 0.5; that for GUUCCGUUGGCGUAAUGGUAACGUGUCUCCCUCCUAAGGCGAAGACUACGGGUUCGAGUCCCGUACGGAACG, 0.634. Then GUUUCGUUGGCGAUAUGGUAACGCGUCUUCCUCCUAGGGAGAAGACUGCGGGUUCGAGUCCCGUACGGAACG, with 0.581; and GUUCCGUUGGCGUCAUGGGAACGCGUCUCCGUUCUAAGGAGGAGACUGCGGGUUCGAGUCCCGCGCGGCACG, with at most 0.5.

GUUCCGUUGGCGUAAUGGUAACGCGUCUCCCUCCUAAGGAGAAGACAGCGGGUUCGAGUCCCGUACGGCACG: the yeast fitness came to 0.82.

For GUUCCGUUGGUGUAAUGGUAACGCGUCUCCCUCCUAAGGAGCAGACUGCGGGUUCGAGUCCCGUACGGAACG, the yeast fitness is 0.91. Turning to GUUCCGAUGACGUGAUGGUAACGCGUCUCCCUCCUAAGGACUAGAAUGCGGGUUCGAGUCGCGUACGGAACG, the yeast fitness was at most 0.5. As to GUUCCGUUGGCGUAAUGGUAACGCGUCUCCCUCCUAAGGAGAAGGCUGCGGGUUCGAGUCCAGUACGGAACG, the yeast fitness turned out to be 0.8. As for GUACCGUUGGCGUAAUGGUAACGCGUCUCCCUCCUUAGGAGAGGACUGCGGCUUCGAGUCCCGUACGGAACG, the yeast fitness was at most 0.5. Turning to GCUCUGUUGGGGUAAUGGUAACGCGUCUCCCUCUUGAGGAGAAGACUGCGGGUUGGUGUCCCGUACAGAACG, the yeast fitness is at most 0.5. As for GUUGCGUUGGCGUAAUAGUAAAGCGUCUCCCUCCUAAAGAGAAGACUGCGGGUUCGAGUCCCGUACGGAACG, the yeast fitness turned out to be 0.638. As for GUUCCGUUGGCGUAGUGGUCACGCGUCUCCCUCCUAAGGAGAUGACUGCGGGUACGAGUCCCGUACGGAACG, the yeast fitness is at most 0.5. The result for GUUCCGUUGGCCUAAUGGUAACGCGUCUCCCUCCUAAGGAGAAGACUGCGGGUUCGAGUCCCCUACGGAACG reads 0.699; that for GUUCCGUUGGCGUAAUGAUAACGCGUCUCGCUCGUAAGGAGAAGACUGCGGGUUCGAGUCCCGUACGGAACG, at most 0.5; that for GUUCUGUUGACGAAGUGGUAACGCGUCUCCCUCCUAAGGAGAAGACUGCCGGUUCGGGUCCCGUACGGAACG, at most 0.5. The result for GUUCCCUUGCCGUAAUGGUAACGCGUCUCCCUCCUAAGGAGAAGACUGCGGGUUCGAGUCCCGUACGGCACG reads 0.589; that for GUUCCGUUAGCGUAAUGGUAACGCGUCUCCCUCCUAAGGAGAAAAUUGCGGGUUCGAGUCCCGUACGGCACG, 0.787; that for GUUCUGUUGGCGUAAUGGUAUCGCGUCUCCCUCCUUAGGAGAAGACUGCGGGUUCGAGUCCCGUGCGGAACG, at most 0.5.

Regarding GUUCCGUUGGCGUAAUGGUAACGCGUUCCCCUCCUAAGGAGAAGACUGUGGGUACGCGCCCCGUACGGAACG, the yeast fitness is 0.706. On to GUUCCGUUGGCCUAAUGGUAACGCGUCUCCCUCCUAAGGAGAAGUCUGCGGGUUCGAGUCCCGUACGGAUCG, for which the yeast fitness amounted to 0.564.

Consider GUCCCGUUAGCGUAAUGGUAACGCGUCUCCCUCCUAAGGAGAAGACUGCGGGUUCGAGUCCCGUACGGUACG, for which the yeast fitness turned out to be 0.882. The result for GUUCCGUUGGCGUAAUGGUAACGCGUUUCCCUCCUAAGGAGAAGACUGUGGGUUCGGGUCCCGUACGGAACG reads 0.703.

Consider GUUCCGUUGGCGUAAUGGUAACGCGUCUCCCUCCUAAGGAGAAGGCUGCGGGUUUGAGUCCCGUCCGGAACG, for which the yeast fitness was at most 0.5. The result for GUUCCGUUGGCGUAAUGGUAACGCGUACCCCUCCUAAGGAGAAGACUGCGGGUUCGAGUCCCGUACUGAGCG reads at most 0.5. The result for GUUCCGUUGGUGUAAUGGUAUCGCGUCUCCCUCCUAAGGACAAGACUGCGGGUUCGAGUCCCGUACGGAACG reads 0.603; that for GUUCCGUUGGCGUAAAGGUAACGCGUCUCCCUCCUAAGAAGGAGACUGCGGGUUAGAGUCCAGUACGGAACG, at most 0.5; that for GUUCCGUAGGCGUAAUGGAAACGCGUCUCCCUCCUAAGGAGAAGACUGCCGGUUCGAGUCCCGUACGGAACG, at most 0.5. For GUUCCGUUGGCGUAAUGGUAACGCGUCUCCCUCCUAAGGAGAAGACUGCGGGUUCGAGUCCCGUUCCGAACG, the yeast fitness amounted to 0.64. Then GUUCCGUUGCCGUAAUGGUAACGAGUCUCCCUCCUAAGGAGAACACUGCGGGUUCGAGUCCCGUACGGAACG, with at most 0.5.

With GUUCCGUUGGCGUAAUGGUAACGCGUCUCCCUCCCAAGGAGAAGAUUGCGCGUUCGAGUCCCAUACGGAACG, the yeast fitness was determined as 0.619. Take GUUCUAUUGGCGUAAUGGUAACGCGUCUCCCUCCUAAGGAGAAGACUGCGGGUUCGAGUCCCGUUUGGAGCG: the yeast fitness is at most 0.5. In the case of GUUCCGUUGGCGUAAUGGUAACGCGUCUUCCUCCUAAGGAGAAGAGUGCGAAUUCGAGUCCCGUACGGAACG, the yeast fitness was at most 0.5. Then GUUCCGUUGGCGUAAUGGUAGCGCGUCUCCCUCCUAAGGAGAAGCCUGCGGGUUCGAGUCCUGUACGCGACG, with at most 0.5; and GUUACGUUGGCGUAAUGGUAACGCGUCUCCCUCCUAAGGAGAAGACUGCGGGUUCGAGUCCCGAACGGAACG, with 0.815. The result for GUUCCGUUGGCGUAAUGGUAACGCGUCUCCCUCGUAAGGAGAAGACUGCGAGUUCGAGUCCCGUACGGAACG reads 0.94; that for GAUCCGUCGGCAUAAUGGUAACGCGUCUCCCUCCUAAGGAGUAGACUGCGGGUUCGAGUCCCGUACGGAACG, at most 0.5.

Take GCUCGGUUGGCGUGAUGGUAACGCGUCUCCCUCCUAAGGAGAAGACUGCGGGUUCGAGUCCCGUACGGAACG: the yeast fitness turned out to be 0.559. As for GUUCCCUUGGGGUACUGGUAACGCCUGUCGCUCCUAACGAGAAGACUGCGGGUUCGAGUCCCGUACGGAGCG, the yeast fitness was at most 0.5.

As to GUUCCGAUGGCGUAAUGGUAACGCGUCUCCCUCCUAAGGGGAAGACUGCGGGUUCGAGUCCCGUACGGAACG, the yeast fitness came out at 0.73. The result for GUUCCGUUGGCAUAAUGGUAACGCGUCUCCCUCCUAAGGAGAAGACUGUGGGUUCGAGUCCCGUACGGAACG reads 0.93; that for GUUCCGUUGGCGUAAUGGUAACGCGUCUUCCUCCUAAGGAGAAGACUGCGGGUUCGAGUCCCGAACGGAACG, 0.677; that for GUACCGUUGGCGUAAUGGUAAGGCGUCUCCGUCCUAAGGAGAAGACUGCGGGUUCGAGUCCCGUACGGAACG, at most 0.5. Then GUUCCGUUGGCGUAUUCGUAACGCGUCUCCCUCCUAAGGAGAAGUCUGGGGGUUUGAGUCCCGUACGGAUCG, with at most 0.5; and GUUCCGUUGGCGUAAUGGUAACGCGUCUCCCUCCUAAGGAGAAGACUCAGGGAUCAACUCCCGUACGCAACG, with at most 0.5.

Turning to GUUCCGUUGGCGUAAUGGUAUCGCAUCUCCCUCCUAAGGAGAAGACUGCGGGUUCCAGUCCCGUACGGAACG, the yeast fitness is at most 0.5. Then GUUCCGUUGGCGUAAUGGUACCGCGUCUCCCUCCUAAGGAGGAGACUGCGGGUUCGAGUCCCGUACGGAACG, with 0.751; and GUUCCGUUGGCGUAAUGGUAACGCGUCUCCCUCCUAAGGAGAAGACUGCGGGUUCGAGUCCCGUAAGAAACG, with 0.695. The result for GUUCCGUUAGCGUAAUGGUAACGCGUAUCCCUCCUAAGGAGAAGACUGCGGGUUCGAGUCCCGUACGGAACG reads 0.955. Then GUUCCGUUGGCGUUAUGGUAACGCGUCUCCAUCCUAAGGAGAAGAUUAUGGGUUCGAGUCCCGUACGGAACG, with at most 0.5; and GUUCCGUUCGCGUAAUGGUAACGCGUCUCCCUCCUAAGGAGAAGACUGCGGGUUCGAGUCCGGUACGGAACG, with 0.608; and GUUCCGUUGGCAUAAUGGUAACGAGUCUCCCUCCUUAGGAGAAGACUGCGGGUUCGAGUCUCGUACGGAACG, with 0.618. Turning to GUUCCGUUGGCAUAAUAGUAACGCGGCUCCCUACUAUGGAGAAGUCUGCGGGUUCGAGUCCCGUACGGAACG, the yeast fitness was at most 0.5. Regarding GUUCCGUCGGCGUAGUGGUAACGCGUCUCCCUCCUAAGGAGAAGACUGCGGGUUCGAGUCCCGUACGGAACG, the yeast fitness was determined as 0.969. The result for GUUCCGCUGGCGUAAUGGUAACGCGUCUCCCUCCUAAGGAGAAGACUGCGGGAUCGAGUCCCGUACGGAGCG reads at most 0.5; that for GUUCCGUUGGCGUAAUGGUAACGCGUCUCCCUCCUAAGGAGAAGGCUGCAGGUCCGAGUCCCGUACGGAACG, at most 0.5; that for GUUUCGCUGGCGUAAUGGUAACACGUCUCCCUCCUAAGGUGCAGACUGCGGGUUCGAGUACCGUACGGAACG, at most 0.5. As for GUUCGGUUGGCGUCAUGGUAACGCGUCUACGUCCUAAGGAGAAGACUGCGGGUUCGAGUCCCGUACGGAACG, the yeast fitness came out at 0.529. In the case of GUUCCGUUGGCGUAAUGGUAACGCGCCUCCCUCCUAACGAGAAGACUGCGGGUUCGAGUCCCGUACGGAACG, the yeast fitness was 0.717.

With GUUCCGUUGGCGUAAUGGUAACGGGUCUCCCUCCUAAGGAGAAAAUUGCGGGCUCGAGUCCCGUACGGAACG, the yeast fitness was at most 0.5. Regarding GUUCCGUUGGCGUAAUGGUAACGCGUCUCCCUCCUAAGGAGAAGACUGCGGCCUCGAGUCCCGUACGGAACG, the yeast fitness was at most 0.5. For GUUCCGUUGGCGUAAUGGUAACGCGUCUCCCUCCUAAUGAGAAGACUACGGGUUCGAGUCCCGUACGGAUCG, the yeast fitness was 0.652. Then GUUCCGUUGGCGUAAUGGUAACGCGUCUCCCUCCUAAGGAGAAGACUGUGGGUUGGAGUCCCAUACGGAACG, with at most 0.5; and GUUCCGUUGGCGUAAUGGUAGCGCGUCUUCCUCCUAAGGAGAAGACUGCGGGUUCGAGUCCCGUACGGAACG, with 0.944; and GUGCCGCUGGCGUAAUGAUAACGCGUCUCGCUCCUAAGGAUAAGACUGGGGGUUCGAGUCCCGUACGGAACG, with at most 0.5.
